Results taken from ChEMBL document CHEMBL3045565, “Microwave synthesis, characterization and bio-efficacy evaluation of novel chalcone based 6-carbethoxy-2-cyclohexen-1-one and 2H-indazol-3-ol derivatives” (Eur J Med Chem, 2013).
Converted amounts (≈) assume the structure as drawn.

Test system: Dickeya chrysanthemi
Assay: Antibacterial activity against Erwinia chrysanthemi ITCC B-40 assessed as as growth inhibition at 100 ug/disk after 24 hr by disk diffusion method
Assay type: functional
Conditions: ITCC B-40, 24 h, read-out: DIZ
Method in brief: (§1)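 Disk diffusion on nutrient agar. Strains kept on NA slants at 37 °C and subcultured in nutrient broth before testing. A log-phase culture was spread on solidified medium, and sterile disks were loaded with compound from DMSO stock. DMSO served as control, with commercial antibiotics for reference. Plates ran 24 h at 37 °C, and inhibition zones (mm) were read in quadruplicate.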

**Q.** With `CCOC(=O)C1C(=O)C=C(c2ccc([N+](=O)[O-])cc2)CC1c1ccc2c(c1)OCO2` (stereo unspecified) as the compound, how does the zone of inhibition at 100 µg/disc read?
**A.** 10 mm

**Q.** For `CCOC(=O)C1C(=O)C=C(c2ccc(C)cc2)CC1c1cc(OC)c(OC)c(OC)c1` (stereo unspecified), which zone of inhibition at 100 µg/disc is on record?
**A.** 0 mm

**Q.** `CCOC(=O)C1C(=O)C=C(c2ccc(F)cc2)CC1c1ccccc1` (stereo unspecified) was tested. Which zone of inhibition at 100 µg/disc did it give?
**A.** 10 mm

**Q.** With `CCOC(=O)C1C(=O)C=C(c2ccc(OC)c(OC)c2)CC1c1ccc(OC)cc1` (stereo unspecified) as the compound, how does the zone of inhibition at 100 µg/disc read?
**A.** 10 mm

Test system: Athelia rolfsii
Assay: Antifungal activity against Athelia rolfsii ITCC 6181 by food poisoning method
Assay type: functional
Conditions: Agroathelia rolfsii
Method in brief: (§2)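 Poisoned food technique on PDA at several concentrations. A 5 mm mycelial plug from the growing edge of a 2-week-old colony was placed inoculum-side down at the plate centre. Plates incubated at 27 °C until control growth was nearly complete. Colony diameter measured, percent inhibition calculated against control, LC50 derived. Four replicates per treatment.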

**Q.** How did the LC50 turn out when `CCCCC(O)(Cn1cncn1)c1ccc(Cl)cc1Cl` (stereo unspecified) [HEXACONAZOLE] was run?
**A.** 1.27 mg/L (≈ 4.04 µM)

**Q.** `CCOC(=O)C1C(=O)C=C(c2ccc([N+](=O)[O-])cc2)CC1c1ccc2c(c1)OCO2` (stereo unspecified) was tested. Which LC50 did it give?
**A.** 4310 mg/L (≈ 10500 µM)

**Q.** How did the LC50 turn out when `CCOC(=O)C1C(=O)C=C(c2ccc(C)cc2)CC1c1cc(OC)c(OC)c(OC)c1` (stereo unspecified) was run?
**A.** 345 mg/L (≈ 813 µM)

**Q.** With `CCOC(=O)C1C(=O)C=C(c2ccc(F)cc2)CC1c1ccccc1` (stereo unspecified) as the compound, how does the LC50 read?
**A.** 319 mg/L (≈ 943 µM)

**Q.** `CCOC(=O)C1C(=O)C=C(c2ccc(OC)c(OC)c2)CC1c1ccc(OC)cc1` (stereo unspecified) was tested. Which LC50 did it give?
**A.** 504 mg/L (≈ 1230 µM)

Test system: Bacillus thuringiensis
Assay: Antibacterial activity against Bacillus thuringiensis MTCC 6941 assessed as growth inhibition at 100 ug/disk after 24 hr by disk diffusion method
Assay type: functional
Conditions: MTCC 6941, 24 h, read-out: DIZ
Method in brief: as §1

**Q.** With `CCOC(=O)C1C(=O)C=C(c2ccc([N+](=O)[O-])cc2)CC1c1ccc2c(c1)OCO2` (stereo unspecified) as the compound, how does the zone of inhibition at 100 µg/disc read?
**A.** 0 mm

**Q.** Which zone of inhibition at 100 µg/disc does the source give for `CCOC(=O)C1C(=O)C=C(c2ccc(C)cc2)CC1c1cc(OC)c(OC)c(OC)c1` (stereo unspecified) here?
**A.** 0 mm

**Q.** `CCOC(=O)C1C(=O)C=C(c2ccc(F)cc2)CC1c1ccccc1` (stereo unspecified) was tested. Which zone of inhibition at 100 µg/disc did it give?
**A.** 0 mm

**Q.** Which zone of inhibition at 100 µg/disc does the source give for `CCOC(=O)C1C(=O)C=C(c2ccc(OC)c(OC)c2)CC1c1ccc(OC)cc1` (stereo unspecified) here?
**A.** 0 mm

Test system: Staphylococcus aureus
Assay: Antibacterial activity against Staphylococcus aureus MTCC 3160 assessed as growth inhibition at 100 ug/disk after 24 hr by disk diffusion method
Assay type: functional
Conditions: MTCC 3160, 24 h, read-out: DIZ
Method in brief: as §1

**Q.** With `CCOC(=O)C1C(=O)C=C(c2ccc([N+](=O)[O-])cc2)CC1c1ccc2c(c1)OCO2` (stereo unspecified) as the compound, how does the zone of inhibition at 100 µg/disc read?
**A.** 0 mm

**Q.** `CCOC(=O)C1C(=O)C=C(c2ccc(C)cc2)CC1c1cc(OC)c(OC)c(OC)c1` (stereo unspecified) was tested. Which zone of inhibition at 100 µg/disc did it give?
**A.** 0 mm

**Q.** For `CCOC(=O)C1C(=O)C=C(c2ccc(F)cc2)CC1c1ccccc1` (stereo unspecified), which zone of inhibition at 100 µg/disc is on record?
**A.** 0 mm

**Q.** `CCOC(=O)C1C(=O)C=C(c2ccc(OC)c(OC)c2)CC1c1ccc(OC)cc1` (stereo unspecified) was tested. Which zone of inhibition at 100 µg/disc did it give?
**A.** 0 mm

Test system: Bacillus pumilus
Assay: Antibacterial activity against Bacillus pumilus MTCC 2466 assessed as growth inhibition at 100 ug/disk after 24 hr by disk diffusion method
Assay type: functional
Conditions: MTCC 2466, 24 h, read-out: DIZ
Method in brief: as §1

**Q.** Which zone of inhibition at 100 µg/disc does the source give for `CCOC(=O)C1C(=O)C=C(c2ccc([N+](=O)[O-])cc2)CC1c1ccc2c(c1)OCO2` (stereo unspecified) here?
**A.** 0 mm

**Q.** How did the zone of inhibition at 100 µg/disc turn out when `CCOC(=O)C1C(=O)C=C(c2ccc(C)cc2)CC1c1cc(OC)c(OC)c(OC)c1` (stereo unspecified) was run?
**A.** 0 mm

**Q.** How did the zone of inhibition at 100 µg/disc turn out when `CCOC(=O)C1C(=O)C=C(c2ccc(F)cc2)CC1c1ccccc1` (stereo unspecified) was run?
**A.** 0 mm

**Q.** How did the zone of inhibition at 100 µg/disc turn out when `CCOC(=O)C1C(=O)C=C(c2ccc(OC)c(OC)c2)CC1c1ccc(OC)cc1` (stereo unspecified) was run?
**A.** 0 mm

Test system: Rhizoctonia solani
Assay: Antifungal activity against Rhizoctonia solani ITCC 5563 by food poisoning method
Assay type: functional
Conditions: not given
Method in brief: as §2

**Q.** With `CCCCC(O)(Cn1cncn1)c1ccc(Cl)cc1Cl` (stereo unspecified) [HEXACONAZOLE] as the compound, how does the LC50 read?
**A.** 1.12 mg/L (≈ 3.56 µM)

**Q.** `CCOC(=O)C1C(=O)C=C(c2ccc([N+](=O)[O-])cc2)CC1c1ccc2c(c1)OCO2` (stereo unspecified) was tested. Which LC50 did it give?
**A.** 29 mg/L (≈ 70.8 µM)

**Q.** `CCOC(=O)C1C(=O)C=C(c2ccc(C)cc2)CC1c1cc(OC)c(OC)c(OC)c1` (stereo unspecified) was tested. Which LC50 did it give?
**A.** 118 mg/L (≈ 278 µM)

**Q.** How did the LC50 turn out when `CCOC(=O)C1C(=O)C=C(c2ccc(F)cc2)CC1c1ccccc1` (stereo unspecified) was run?
**A.** 35 mg/L (≈ 103 µM)

Test system: Pseudomonas aeruginosa
Assay: Antibacterial activity against Pseudomonas aeruginosa MTCC 2581 assessed as growth inhibition at 100 ug/disk after 24 hr by disk diffusion method
Assay type: functional
Conditions: MTCC 2581, 24 h, read-out: DIZ
Method in brief: as §1

**Q.** `CCOC(=O)C1C(=O)C=C(c2ccc([N+](=O)[O-])cc2)CC1c1ccc2c(c1)OCO2` (stereo unspecified) was tested. Which zone of inhibition at 100 µg/disc did it give?
**A.** 0 mm

**Q.** Which zone of inhibition at 100 µg/disc does the source give for `CCOC(=O)C1C(=O)C=C(c2ccc(C)cc2)CC1c1cc(OC)c(OC)c(OC)c1` (stereo unspecified) here?
**A.** 0 mm

**Q.** For `CCOC(=O)C1C(=O)C=C(c2ccc(F)cc2)CC1c1ccccc1` (stereo unspecified), which zone of inhibition at 100 µg/disc is on record?
**A.** 0 mm

**Q.** How did the zone of inhibition at 100 µg/disc turn out when `CCOC(=O)C1C(=O)C=C(c2ccc(OC)c(OC)c2)CC1c1ccc(OC)cc1` (stereo unspecified) was run?
**A.** 0 mm

Test system: Radical scavenging activity
Assay: Antioxidant activity assessed as DPPH free radical scavenging activity after 20 min by UV-Vis spectrophotometric analysis
Assay type: functional
Set-up: concentration or dose not given beside the values
Conditions: not given
Method in brief: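 DPPH radical scavenging: samples were held at room temperature for 20 min in the dark, and absorbance was read at 517 nm. The control contained DMSO without compound, and methanol was used for baseline correction. Scavenging percentage was calculated from the absorbances.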

**Q.** For `CCOC(=O)C1C(=O)C=C(c2ccc([N+](=O)[O-])cc2)CC1c1ccc2c(c1)OCO2` (stereo unspecified), which Activity is on record?
**A.** 3.6%

**Q.** How did the Activity turn out when `CCOC(=O)C1C(=O)C=C(c2ccc(C)cc2)CC1c1cc(OC)c(OC)c(OC)c1` (stereo unspecified) was run?
**A.** 4.52%

**Q.** With `CCOC(=O)C1C(=O)C=C(c2ccc(F)cc2)CC1c1ccccc1` (stereo unspecified) as the compound, how does the Activity read?
**A.** 3.86%

**Q.** Which Activity does the source give for `CCOC(=O)C1C(=O)C=C(c2ccc(OC)c(OC)c2)CC1c1ccc(OC)cc1` (stereo unspecified) here?
**A.** 11.3%

Test system: Klebsiella pneumoniae
Assay: Antibacterial activity against Klebsiella pneumoniae MTCC 7028 assessed as growth inhibition at 100 ug/disk after 24 hr by disk diffusion method
Assay type: functional
Conditions: MTCC 7028, 24 h, read-out: DIZ
Method in brief: as §1

**Q.** With `CCOC(=O)C1C(=O)C=C(c2ccc([N+](=O)[O-])cc2)CC1c1ccc2c(c1)OCO2` (stereo unspecified) as the compound, how does the zone of inhibition at 100 µg/disc read?
**A.** 0 mm

**Q.** `CCOC(=O)C1C(=O)C=C(c2ccc(C)cc2)CC1c1cc(OC)c(OC)c(OC)c1` (stereo unspecified) was tested. Which zone of inhibition at 100 µg/disc did it give?
**A.** 0 mm

**Q.** With `CCOC(=O)C1C(=O)C=C(c2ccc(F)cc2)CC1c1ccccc1` (stereo unspecified) as the compound, how does the zone of inhibition at 100 µg/disc read?
**A.** 10 mm

**Q.** How did the zone of inhibition at 100 µg/disc turn out when `CCOC(=O)C1C(=O)C=C(c2ccc(OC)c(OC)c2)CC1c1ccc(OC)cc1` (stereo unspecified) was run?
**A.** 0 mm

Test system: Xanthomonas oryzae
Assay: Antibacterial activity against Xanthomonas oryzae ITCC B-47 assessed as as growth inhibition at 100 ug/disk after 24 hr by disk diffusion method
Assay type: functional
Conditions: ITCC B-47, 24 h, read-out: DIZ

**Q.** Which zone of inhibition at 100 µg/disc does the source give for `CCOC(=O)C1C(=O)C=C(c2ccc([N+](=O)[O-])cc2)CC1c1ccc2c(c1)OCO2` (stereo unspecified) here?
**A.** 0 mm

**Q.** How did the zone of inhibition at 100 µg/disc turn out when `CCOC(=O)C1C(=O)C=C(c2ccc(C)cc2)CC1c1cc(OC)c(OC)c(OC)c1` (stereo unspecified) was run?
**A.** 0 mm

**Q.** How did the zone of inhibition at 100 µg/disc turn out when `CCOC(=O)C1C(=O)C=C(c2ccc(F)cc2)CC1c1ccccc1` (stereo unspecified) was run?
**A.** 0 mm

**Q.** How did the zone of inhibition at 100 µg/disc turn out when `CCOC(=O)C1C(=O)C=C(c2ccc(OC)c(OC)c2)CC1c1ccc(OC)cc1` (stereo unspecified) was run?
**A.** 0 mm
